Entries after “also recorded” stand apart in the source; their conditions may differ.
Key:
[1] = pH 6.5; background statement, no reference given; cited from earlier work
MATE2 = conditions: cited from earlier work
MATE1 = conditions: cited from earlier work
[2] = Plasma PK, multiple ascending dose; type: in vivo, human; conditions: for AUCτ (dn) / Cmax (dn): dose normalized; for AUCτ (dn) / Cmax (dn) / AUCτ / Cmax: geometric mean (CV %); for Tmax: median (range); for t1/2: arithmetic mean (SD)
[3] = rats, preclinical studies; cited from earlier work
[4] = system: CYP1A2, CYP2D6, and CYP3A; conditions: cited from earlier work
MRP1 = conditions: cited from earlier work
[5] = system: sodium/Na+ taurocholate co‐transporting polypeptide; conditions: cited from earlier work
[6] = background statement, no reference given; cited from earlier work
[7] = Urinary PK, MAD period day 10; type: in vivo, human; conditions: day 10, across all doses
In short: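 During the MAD period, urine was collected on day −1 (0–24 h) and day 10 (0–12 h and 12–24 h), with LLOQ 1 ng/mL. Renal clearance and unchanged drug recovered in urine were summarized descriptively as geometric mean (CV), by dose group and for the Japanese 400 mg q.d. cohort.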

[8] = MAD day 1 fed Japanese cohort 400 mg q.d.
[9] = MAD day 10 fed Japanese cohort 400 mg q.d.

## Cn1cc(-c2cn3nccc3c(-c3cnn([C@]4(CC#N)C[C@@H](C#N)C4)c3)n2)cn1 [PF‐06826647]
[1]
  solubility: ~ 0.3 μg/mL
MATE2
  inhibition of transporter protein MATE2: MATE2 inhibition; also recorded: inhibitor of the MATE2 renal transporter
MATE1
  inhibition of transporter protein MATE1: minimal inhibition
[2]; MAD 30–400 mg q.d.
  dose proportionality of AUCτ and Cmax: less‐than‐dose‐proportional
[2]; MAD 400–1,200 mg q.d.
  dose proportionality of AUCτ and Cmax: dose‐proportional
[2]; MAD day 1 fed 30 mg q.d.
  AUCτ (dn): 22.1 (25) ng.hour/mL/mg
  Cmax (dn): 2.8 (24) ng/mL/mg
  AUCτ: 662.8 (25) ng.hour/mL
  Cmax: 83.5 (24) ng/mL
  Tmax: 3.0 (2.0–6.0) hour
[2]; MAD day 1 fed 100 mg q.d.
  AUCτ (dn): 18.0 (23) ng.hour/mL/mg
  Cmax (dn): 2.7 (20) ng/mL/mg
  AUCτ: 1,803.0 (23) ng.hour/mL
  Cmax: 267.2 (20) ng/mL
  Tmax: 4.0 (1.0–4.0) hour
[2]; MAD day 1 fed 200 mg b.i.d., tau = 12 hours
  AUCτ: 1,646.0 (70) ng.hour/mL
[2]; MAD day 1 fed 200 mg b.i.d.
  Cmax (dn): 1.5 (67) ng/mL/mg
  Cmax: 289.8 (67) ng/mL
  Tmax: 4.0 (2.0–6.0) hour
[2]; MAD day 1 fed 400 mg q.d.
  AUCτ (dn): 11.1 (67) ng.hour/mL/mg
  Cmax (dn): 1.5 (33) ng/mL/mg
  AUCτ: 4,424.0 (67) ng.hour/mL
  Cmax: 585.9 (33) ng/mL
  Tmax: 3.0 (2.0–6.0) hour
[2]; MAD day 1 fed 1,200 mg q.d.
  AUCτ (dn): 14.2 (20) ng.hour/mL/mg
  Cmax (dn): 1.7 (10) ng/mL/mg
  AUCτ: 17,090.0 (20) ng.hour/mL
  Cmax: 2,023.0 (10) ng/mL
  Tmax: 2.0 (2.0–4.0) hour
[2]; [8]
  AUCτ: 6,038.0 (29) ng.hour/mL
  Cmax: 695.5 (19) ng/mL
  Tmax: 4.0 (2.0–4.0) hour
[2]; MAD day 10, standard meal, all doses (30–1,200 mg)
  median Tmax: 4 h
[2]; MAD day 10 fed 30 mg q.d.
  t1/2: 8.8 (5.8) hour
  AUCτ (dn): 25.1 (32) ng.hour/mL/mg
  Cmax (dn): 2.8 (27) ng/mL/mg
  AUCτ: 752.9 (32) ng.hour/mL
  Cmax: 85.3 (27) ng/mL
  Tmax: 4.0 (4.0–6.0) hour
[2]; MAD day 10 fed 100 mg q.d.
  t1/2: 12.7 (12.7) hour
  AUCτ (dn): 19.5 (33) ng.hour/mL/mg
  Cmax (dn): 2.6 (30) ng/mL/mg
  AUCτ: 1,952.0 (33) ng.hour/mL
  Cmax: 263.2 (30) ng/mL
  Tmax: 4.0 (2.0–4.0) hour
[2]; MAD day 10 fed 200 mg b.i.d., tau = 12 hours
  AUCτ: 2,010.0 (49) ng.hour/mL
[2]; MAD day 10 fed 200 mg b.i.d.
  t1/2: 26.9 (8.1) hour
  Cmax (dn): 1.7 (46) ng/mL/mg
  Cmax: 339.5 (46) ng/mL
  Tmax: 4.0 (2.0–4.0) hour
[2]; MAD day 10 fed 400 mg q.d.
  t1/2: 7.5 (2.6) hour
  AUCτ (dn): 13.6 (57) ng.hour/mL/mg
  Cmax (dn): 1.7 (37) ng/mL/mg
  AUCτ: 5,420.0 (57) ng.hour/mL
  Cmax: 667.3 (37) ng/mL
  Tmax: 4.0 (2.0–6.0) hour
[2]; MAD day 10 fed 1,200 mg q.d.
  t1/2: 34.3 (21.9) hour
  AUCτ (dn): 12.4 (31) ng.hour/mL/mg
  Cmax (dn): 1.5 (21) ng/mL/mg
  AUCτ: 14,890.0 (31) ng.hour/mL
  Cmax: 1,855.0 (21) ng/mL
  Tmax: 4.0 (2.0–4.0) hour
[2]; [9]
  t1/2: 7.4 (4.8) hour
  AUCτ: 7,194.0 (20) ng.hour/mL
  Cmax: 887.0 (11) ng/mL
  Tmax: 4.0 (2.0–6.0) hour
[2]; after multiple dosing, q.d. and b.i.d.
  plasma accumulation: < 1.5 fold
[2]; both q.d. and b.i.d. dosing
  steady‐state reached by: ≤ 2 days
[3]
  drug clearance via renal and biliary excretion: limited drug clearance via renal and biliary excretion
[4]
  major human clearance pathway: cytochrome P450 (CYP)‐mediated (via CYP1A2, CYP2D6, and CYP3A) metabolism
MRP1
  inhibition of transporter protein MRP1: minimal inhibition
[5]
  inhibition of sodium/Na+ taurocholate co‐transporting polypeptide: minimal inhibition
[6]
  pKa: < 1.7
[7]
  dose recovered unchanged in urine: < 1.5%

Source: paper PMC7993274 (Clinical and Translational Science, 2020)
